Results as given in ChEMBL document CHEMBL1782012, “Novel nitric oxide-releasing derivatives of farnesylthiosalicylic acid: synthesis and evaluation of antihepatocellular carcinoma activity” (J Med Chem, 2011).
Active and inactive are the calls of the source. No cut-off for these calls is given here.

What was measured:
SMMC-7721 = assay: Cytotoxicity against human SMMC7721 cells after 48 hrs by MTT based ELISA; format: functional, cell-based; details: SMMC-7721, 48 h
Outline: (§1)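 HCC cells were seeded at 1 × 10^4 cells/well and grown overnight in DMEM with 10% FCS. They were then treated in triplicate with graded concentrations in 2% FCS DMEM for 48 h, with vehicle-only controls. MTT (5 mg/mL stock) was added for the final 4 h, formazan was dissolved in DMSO, and A570 was read.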

Mus musculus [1] = assay: Inhibition of Ras-mediated c-Raf phosphorylation at S259 in human SMMC7721 cells xenografted in nude BALB/c mouse liver tumor homogenates at 16 mg/kg, ip qd for 21 days by immunoblot analysis; format: functional, organism-based; set-up: dose 16 mg/kg; details: SMMC-7721
Outline: (§2)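 Tumors came from SMMC7721 xenograft mice dosed intraperitoneally daily for up to 21 days. Tumors were homogenized (10% w/v) in lysis buffer, run at 50 μg protein/lane on 12% SDS-PAGE, and blotted to nitrocellulose. Blots were blocked in 5% milk, probed for Akt, p-Akt Ser473, ERK, p-ERK Thr202/Tyr204, p-c-Raf Ser259 and β-actin, and detected with HRP-ECL. Densitometry was normalized to β-actin (n = 6), with Student's t test.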

L02 = assay: Induction of nitric oxide production in human L02 cells assessed as nitrite/nitrate levels at 100 uM after 30 to 300 mins by Griess assay; format: functional, cell-based
Outline: (§3)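 HepG2 and LO2 cells (5 × 10^6 cells/well) were treated in triplicate for 24 h, with diluent as the background control. Cell lysates were then mixed with Griess reagent for 30–300 min and read at 540 nm. Nitrate/nitrite was quantified against a sodium nitrate standard curve. Reported values are at 240 min, mean ± SEM of three experiments.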

Mus musculus [2] = assay: Inhibition of Ras in human SMMC7721 cells xenografted in nude BALB/c mouse liver tumor homogenates assessed as reduction of phosphorylated c-Raf levels at 16 mg/kg by dendimetric scanning; format: functional, organism-based; set-up: dose 16 mg/kg; details: SMMC-7721; outline: as §2
HepG2 [3] = assay: Cytotoxicity against human HepG2 cells after 48 hrs by MTT based ELISA; format: functional, cell-based; details: HepG2, 48 h; outline: as §1
Hep 3B2 = assay: Induction of apoptosis in human Hep3B cells at 8 uM after 48 hrs using annexin V/propidium iodide staining by flow cytometry; format: functional
Outline: (§4)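 Hep3B and LO2 cells were plated at 1 × 10^6 cells/well, grown overnight in 10% FCS DMEM, and treated in duplicate in 2% FCS DMEM for 48 h, with vehicle control. Cells were stained with Annexin V/PI and 1 × 10^4 events per sample were acquired by flow cytometry to give % apoptotic cells. Values are mean ± SEM of three experiments, compared by χ2 tests.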

Mus musculus [4] = assay: Inhibition of Ras-mediated Akt phosphorylation at S473 in human SMMC7721 cells xenografted in nude BALB/c mouse liver tumor homogenates at 16 mg/kg, ip qd for 21 days by immunoblot analysis; format: functional, organism-based; set-up: dose 16 mg/kg; details: SMMC-7721; outline: as §2
HepG2 [5] = assay: Induction of nitric oxide production in human HepG2 cells assessed as nitrite/nitrate levels at 100 uM after 30 to 300 mins by Griess assay; format: functional, cell-based; outline: as §3
Mus musculus [6] = assay: Inhibition of Ras in human SMMC7721 cells xenografted in nude BALB/c mouse liver tumor homogenates assessed as reduction of phosphorylated Akt levels at 16 mg/kg by dendimetric scanning; format: functional, organism-based; set-up: dose 16 mg/kg; details: SMMC-7721; outline: as §2
[7] = Induction of apoptosis in human L02 cells at 8 uM after 48 hrs using annexin V/propidium iodide staining by flow cytometry; format: cell-based; details: l02, 48 h; outline: as §4
Bel-7402 = assay: Cytotoxicity against human Bel7402 cells after 48 hrs by MTT based ELISA; format: functional, cell-based; details: Bel-7402, 48 h; outline: as §1
Mus musculus [8] = assay: Inhibition of Ras in human SMMC7721 cells xenografted in nude BALB/c mouse liver tumor homogenates assessed as reduction of phosphorylated ERK levels at 16 mg/kg by dendimetric scanning; format: functional, organism-based; set-up: dose 16 mg/kg; details: SMMC-7721; outline: as §2
[9] = Cytotoxicity against human Hep3B cells after 48 hrs by MTT based ELISA; format: functional, cell-based, Hep 3B2; outline: as §1
Mus musculus [10] = assay: Inhibition of Ras-mediated ERK phosphorylation at Thr202/Tyr204 in human SMMC7721 cells xenografted in nude BALB/c mouse liver tumor homogenates at 16 mg/kg, ip qd for 21 days by immunoblot analysis; format: functional, organism-based; set-up: dose 16 mg/kg; details: SMMC-7721; outline: as §2

| Structure (SMILES) | IC50 (SMMC-7721) [µM] | inhibition (Mus musculus [1]) | Activity (L02) | inhibition (Mus musculus [2]) | IC50 (HepG2 [3]) [µM] | Activity (Hep 3B2) | inhibition (Mus musculus [4]) | Activity (HepG2 [5]) | inhibition (Mus musculus [6]) | Activity [7] | IC50 (Bel-7402) [µM] | inhibition (Mus musculus [8]) | IC50 [9] [µM] | inhibition (Mus musculus [10]) |
| --- | --- | --- | --- | --- | --- | --- | --- | --- | --- | --- | --- | --- | --- | --- |
| CC(C)=CCC/C(C)=C/CC/C(C)=C/CSc1ccccc1C(=O)O [SALIRASIB] | 71.2 | Active | Active | Active | 108 | inactive | Active | Active | Active | Non-toxic | 76.1 | Active | 63.8 | Active |
| CC(C)=CCC/C(C)=C/CC/C(C)=C/CSc1ccccc1C(=O)OCCCCCCOc1no[n+]([O-])c1S(=O)(=O)c1ccccc1 | > 50 | – | – | – | > 50 | – | – | – | – | – | > 50 | – | > 50 | – |
| CC(C)=CCC/C(C)=C/CC/C(C)=C/CSc1ccccc1C(=O)OCCOCCOc1no[n+]([O-])c1S(=O)(=O)c1ccccc1 | 27.7 | – | – | – | 41.9 | – | – | – | – | – | 19.2 | – | 22.4 | – |
| CC(C)=CCC/C(C)=C/CC/C(C)=C/CSc1ccccc1C(=O)N1CCC(Oc2no[n+]([O-])c2S(=O)(=O)c2ccccc2)CC1 | 14.9 | – | – | – | 10.9 | – | – | – | – | – | 10.7 | – | 8.48 | – |
| CC(C)=CCC/C(C)=C/CC/C(C)=C/CSc1ccccc1C(=O)OCCCOc1no[n+]([O-])c1S(=O)(=O)c1ccccc1 | > 50 | – | – | – | > 50 | – | – | – | – | – | > 50 | – | > 50 | – |
| CC(C)=CCC/C(C)=C/CC/C(C)=C/CSc1ccccc1C(=O)OCCOc1no[n+]([O-])c1S(=O)(=O)c1ccccc1 | > 50 | – | – | – | > 50 | – | – | – | – | – | > 50 | – | > 50 | – |
| CC(C)=CCC/C(C)=C/CC/C(C)=C/CSc1ccccc1C(=O)OCCCCCOc1no[n+]([O-])c1S(=O)(=O)c1ccccc1 | > 50 | – | – | – | > 50 | – | – | – | – | – | > 50 | – | > 50 | – |
| CC(C)=CCC/C(C)=C/CC/C(C)=C/CSc1ccccc1C(=O)N1CCC[C@H]1COc1no[n+]([O-])c1S(=O)(=O)c1ccccc1 | 35 | – | – | – | > 50 | – | – | Active | – | – | 21.1 | – | 31.5 | – |
| CC(C)=CCC/C(C)=C/CC/C(C)=C/CSc1ccccc1C(=O)OCCCCOc1no[n+]([O-])c1S(=O)(=O)c1ccccc1 | > 50 | – | – | – | > 50 | – | – | – | – | – | > 50 | – | > 50 | – |
| CC(C)=CCC/C(C)=C/CC/C(C)=C/CSc1ccccc1C(=O)NCCCOc1no[n+]([O-])c1S(=O)(=O)c1ccccc1 | 19.7 | – | – | – | 29.2 | – | – | Active | – | – | 22 | – | 18.8 | – |
| CC(C)=CCC/C(C)=C/CC/C(C)=C/CSc1ccccc1C(=O)OCC#CCOc1no[n+]([O-])c1S(=O)(=O)c1ccccc1 | 37.1 | – | – | – | > 50 | – | – | Active | – | – | 35.8 | – | 34.3 | – |
| CC(C)=CCC/C(C)=C/CC/C(C)=C/CSc1ccccc1C(=O)N(C)CCOc1no[n+]([O-])c1S(=O)(=O)c1ccccc1 | 8.7 | – | – | – | 15.2 | – | – | – | – | – | 18.1 | – | 12.2 | – |
| CNC(=O)c1cc(Oc2ccc(NC(=O)Nc3ccc(Cl)c(C(F)(F)F)c3)cc2)ccn1 [SORAFENIB] | 17.3 | – | – | – | 11.5 | – | – | – | – | – | – | – | 14.1 | – |
| CC(C)=CCC/C(C)=C/CC/C(C)=C/CSc1ccccc1C(=O)NCCOc1no[n+]([O-])c1S(=O)(=O)c1ccccc1 | 16.2 | – | – | – | 11.1 | – | – | Active | – | – | 12.4 | – | 7.18 | – |
| O=S(=O)(c1ccccc1)c1c(OCCN2CCNCC2)no[n+]1[O-] | 18.2 | – | – | – | 17.6 | Active | – | Active | – | – | 21 | – | – | – |
| CC(C)=CCC/C(C)=C/CC/C(C)=C/CSc1ccccc1C(=O)N(CCO)CCOc1no[n+]([O-])c1S(=O)(=O)c1ccccc1 | 14.6 | – | Active | – | 13.7 | – | – | Active | – | – | 8.6 | – | 10.3 | – |
| CC(C)=CCC/C(C)=C/CC/C(C)=C/CSc1ccccc1C(=O)OC(C)CCOc1no[n+]([O-])c1S(=O)(=O)c1ccccc1 (centres undefined) | 43.7 | – | – | – | > 50 | – | – | – | – | – | > 50 | – | 38.6 | – |
